Screens (PubChem)
OX1R antag-1: antagonists of human orexin 1 receptor (OX1R); Orexin/Hypocretin receptor type 1 (Homo sapiens), O43613; OX1R-expressing cells, FRET antagonist read-out; inhibition, % at 6.6 µM; 330,000 compounds, 1.8% hits; AID 485270, 2010; in the data active means inhibition mostly above about 38%, no sharp cut-off; inactive means mostly below about 40%
GalR3 antag: GalR3 antagonists in HEK293 cells, primary screen, cell-based, fluorescence readout; inhibition, % at 3 µM; HEK293 GalR3-CNG cAMP membrane potential fluorescence; galR3 body fused to GalR1 C-terminus; AID 651719, 2012; Galanin receptor type 3 (Homo sapiens), O60755; 360,000 compounds, 0.44% hits;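 active means inhibition above the screen-wide average plus 3 SD, cut at about 13% in these data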;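 further: forskolin and galanin both at EC90 stimulate the cells; cAMP rise reported by CNG channel membrane potential dye signal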
Target sequence (O60755 1-299 limits assumed): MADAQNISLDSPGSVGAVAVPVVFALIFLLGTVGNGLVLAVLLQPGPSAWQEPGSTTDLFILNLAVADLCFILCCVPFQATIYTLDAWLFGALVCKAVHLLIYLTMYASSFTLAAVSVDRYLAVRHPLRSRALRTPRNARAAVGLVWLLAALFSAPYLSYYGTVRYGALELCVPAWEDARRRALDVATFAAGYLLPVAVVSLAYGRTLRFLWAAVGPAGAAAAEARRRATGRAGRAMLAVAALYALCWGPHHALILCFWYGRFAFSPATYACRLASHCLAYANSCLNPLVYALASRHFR
GPR7 antagonist: GPR7 receptor antagonists, primary screen, cell-based, fluorescence, single concentration | Neuropeptides B/W receptor type 1 (Homo sapiens), P48145 | GPR7-expressing cells, fluorescence antagonist assay | 290,000 compounds, 1.1% hits | inhibition, % at 4.4 µM; in the data active means inhibition above about 16%, passing the limit was not always enough;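 further: cells stimulated with the agonist NPW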
Target sequence (P48145 whole entry, looked up): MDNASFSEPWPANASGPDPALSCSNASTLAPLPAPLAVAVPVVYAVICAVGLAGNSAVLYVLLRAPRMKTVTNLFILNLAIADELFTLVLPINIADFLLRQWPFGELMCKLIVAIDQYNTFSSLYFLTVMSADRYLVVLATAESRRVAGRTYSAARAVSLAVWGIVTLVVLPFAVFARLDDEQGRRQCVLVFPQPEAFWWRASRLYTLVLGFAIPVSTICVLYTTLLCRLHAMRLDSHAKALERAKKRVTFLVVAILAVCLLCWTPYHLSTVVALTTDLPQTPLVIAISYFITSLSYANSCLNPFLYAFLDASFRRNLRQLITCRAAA
OX1R antag-2: OX1R (HCRTR1) antagonists, primary screen, fluorescence, CHO/OX1R cells, Fluo-8 calcium, orexin A; inhibition, % at 5 µM; 330,000 compounds, 0.43% hits; Fluo-8 calcium fluorescence; AID 434989, 2010;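 active means inhibition above its plate's threshold, mean inhibition of all tested compounds on the plate plus 3 SD, cut at about 37% in these data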
CHO parental Ca: ATP-evoked calcium signal inhibitors, parental CHO, primary screen, counter-screen for OX1R antagonist project, cell-based, fluorescence, Fluo-8 calcium dye; parental CHO-K1, ATP-induced calcium, Fluo-8 fluorescence; inhibition, % at 5.6 µM; 330,000 compounds, 0.63% hits; AID 463079, 2010;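 active means inhibition above that plate's mean sample inhibition plus 3 SD, cut at about 26% in these data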
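Test system: untransfected parental CHO cell line; also added: ATP stimulus; dosing: 5.6 µM, single dose; signal: calcium-sensitive Fluo-8 fluorescence; measure: percent inhibition of ATP-evoked calcium rise, normalized to controls; benchmarks: low control ATP plus DMSO, high control DMSO only; replication: one well per compound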
OX1R HTRF conf: OX1R (HCRTR1) antagonists, confirmation, cell-based, HTRF; shares compounds with OX1R antag-1; OX1R-expressing cells, HTRF antagonist assay; inhibition, % at 6.6 µM; 1,800 compounds, 49% hits; AID 492964, 2010; in the data active means inhibition above about 55%;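 further: CHO cells expressing OX1R stimulated with orexin A at about EC80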
CHO-K1 HTRF: signal inhibition in parental CHO-K1 cells, counter-screen for OX1R antagonist project, cell-based, HTRF; shares compounds with OX1R antag-1; HTRF counterscreen; inhibition, % at 6.6 µM; 1,800 compounds, 48% hits; AID 493232, 2011; in the data active means inhibition above about 17%
GalR3 antag conf: GalR3 antagonist hit confirmation, cell-based, fluorescence, triplicate; 1,600 compounds, 59% hits; AID 652245, 2013; HEK293 GalR3 CNG cAMP biosensor, membrane potential fluorescence; galR3 fused to GalR1 carboxy tail; challenged with forskolin and galanin at EC90; shares compounds with GalR3 antag; inhibition, % at 3 µM;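 active means inhibition above the primary screen's cutoff, the mean inhibition of all screened compounds plus 3 SD, cut at about 13% in these data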
CNG parental: nonspecific cAMP agonists in parental HEK-CNG cells, counter-screen for GalR3 antagonist project, cell-based, fluorescence, high throughput. shares compounds with GalR3 antag. AID 652268, 2013. HEK293-CNG parental cells, cAMP membrane potential fluorescence; normalised: DMSO wells 0%, forskolin wells 100%. 1,600 compounds, 10% hits. activation, % at 3 µM; in the data active means activation above about 1.3%
A number is an active result; . = inactive; / = not tested or not shown; + = active, no number; ! = a repeat was not active. Shown are actives, neighbours in structure and some others; about 3.1% of the full set was active somewhere.

SMILES	OX1R antag-1	GalR3 antag	GPR7 antagonist	OX1R antag-2	CHO parental Ca	GalR3 antag conf	CNG parental	others
CN[C@H](C)[C@H](O)c1ccccc1	.	/	.	.	.	/	/
Nc1c([N+](=O)[O-])cc(F)c(N2CCNCC2)c1Br	.	.	.	.	.	/	/
Cc1nn(C)c(C)c1/C=C1/CC2C3CC=C4CC(O)CCC4(C)C3CCC2(C)C1=O (stereo not given)	.	14	.	.	.	30	.
COc1ccc(C2=CC(c3ccc4c(c3)OCO4)c3c(c4ccccc4oc3=O)O2)cc1OC (stereo not given)	/	36	/	/	/	42	.
CCn1nc(-c2ccccc2)nc2c(=O)n(C)c(=O)nc1-2	+	/	.	.	.	/	/	OX1R HTRF conf=102;CHO-K1 HTRF=95
CC[C@@H](CO)NC(=O)[C@@H]1C=C2c3cccc4c3c(cn4C)C[C@H]2N(C)C1	84!	.	.	.	.	/	/	OX1R HTRF conf=.;CHO-K1 HTRF=19
COc1ccc(C(CC(=O)c2ccc3c(c2)OCO3)c2c(O)c3ccccc3oc2=O)cc1OC (stereo not given)	/	.	/	/	/	/	/
CC(NCC#Cc1ccccc1)C(O)c1ccccc1 (stereo not given)	.	16	.	.	.	35	.
Oc1ccc(C[C@H]2NCCc3cc(O)c(O)cc32)cc1O	/	37	.	/	/	53	2.5
Fc1ccc(N2Cc3ccccc3-n3nncc3C2)cc1	/	.	/	/	/	/	/
N#CCCC#N	/	.	/	/	/	/	/
O=C1NC(=O)N(c2ccc3c(c2)OCO3)C(=O)/C1=C/c1ccc(N2CCCC2)o1	92	.	.	.	.	/	/	OX1R HTRF conf=.;CHO-K1 HTRF=75
N#Cc1c(Br)n(C2OC(CO)C(O)C2O)c2ncnc(N)c12 (stereo not given)	/	.	/	/	/	/	/
CN1CCN(c2ccc([N+](=O)[O-])c3no[n+]([O-])c23)CC1	77	.	.	.	.	/	/	OX1R HTRF conf=74;CHO-K1 HTRF=107
N#Cc1cn(C2OC(CO)C(O)C2O)c2ncnc(N)c12 (stereo not given)	/	68	/	/	/	76	.
COc1nc(NCC2CCCO2)nc(N2CC3CC(C2)c2cccc(=O)n2C3)n1 (stereo not given)	.	.	.	.	.	/	/
O=C(NC1CN2CCC1CC2)c1cc(Cl)c([N+](=O)[O-])c2nc[nH]c12 (stereo not given)	130	.	.	.	.	/	/	OX1R HTRF conf=.;CHO-K1 HTRF=83
O=C(c1cn(Cc2ccccc2F)c2ncccc12)C(F)(F)F	.	.	.	.	.	/	/
O=C(N/N=C/c1c(O)n(-c2ccccc2)c(=S)[nH]c1=O)c1ccccc1	.	.	.	.	.	/	/
O=C(NCCO)c1nsnc1NCCCl	.	/	.	.	.	28	.
COC(=O)C1=C(c2cccc(OCc3ccccc3)c2)C[C@@H]2CC[C@H]1N2C(=O)NCCOc1ccccc1	.	.	/	.	.	/	/
CN(C)/C=C/C(=O)C(Cl)(Cl)Cl	.	.	.	.	.	/	/
C[C@]12CC[C@H]3C(CCC4(O)CC(O)CC[C@]34C=O)C1=CC[C@H]2c1ccc(=O)oc1 (stereo not given in full)	.	17	.	.	.	42	2.7
CNc1cc(Cl)c2nonc2c1[N+](=O)[O-]	/	39	51	/	/	31	.
NC(=O)c1c(Br)n(C2OC(CO)C(O)C2O)c2ncnc(N)c12 (stereo not given)	/	.	/	/	/	/	/
SMILES	OX1R antag-1	GalR3 antag	GPR7 antagonist	OX1R antag-2	CHO parental Ca	GalR3 antag conf	CNG parental	others
CCOC(=O)[C@]12Cc3cc(Cl)ccc3[C@H]1N(C1CCCCC1)C(=O)c1cc(OC)ccc12	/	20	/	/	/	46	4.3
CCOC(=O)[C@]12Cc3cc(C)ccc3[C@H]1N(C1CCCCC1)C(=O)c1ccccc12	/	34	/	/	/	58	.
O=C(O)CCl	/	.	/	/	/	/	/
Cc1ccc(Cn2nc(C(=O)Nc3ccc(Br)cc3)cc2C)cc1	.	92	.	.	50	104	.
Cc1cc(OC(=O)N(C)C)nc(-c2ccc(C)c(Cl)c2)n1	.	.	.	.	.	/	/
COC(=O)C1=C(c2ccc(F)cc2F)C[C@@H]2CC[C@H]1N2C(=O)NCCOc1ccc(OC)cc1	.	/	/	.	.	/	/
O=[N+]([O-])c1cc(Cl)c(Cl)cc1Cl	.	.	/	.	.	/	/
CC(NS(=O)(=O)OCC(Cl)(Cl)Cl)c1ccccc1 (stereo not given)	.	.	.	.	.	/	/
CN1CCN(c2ccc([N+](=O)[O-])c(Sc3ccccn3)c2)CC1	.	.	.	.	.	/	/
CCOC(=O)[C@]12Cc3ccc(C)cc3[C@H]1N(C1CCCCC1)C(=O)c1cc(OC)ccc12	/	16	/	/	/	45	2.3
CNc1ccc2nc3ccccc3[n+](C)c2c1	94	.	.	.	.	/	/	OX1R HTRF conf=66;CHO-K1 HTRF=145
COc1ccc(-n2nnnc2C(c2cc3ccccc3o2)N2CCC(n3c(=O)[nH]c4ccccc43)CC2)cc1 (stereo not given)	/	42	/	/	/	27	.
CSCCC(c1nnnn1Cc1ccccc1)N1CCC2(CC1)C(=O)NCN2c1ccccc1 (stereo not given)	/	.	/	/	/	/	/
NC(=O)c1cn(C2OC(CO)C(O)C2O)c2ncnc(N)c12 (stereo not given)	.	81	.	.	.	81	.
